What all share (type): physicochemical
Data set [1] can be described thus: Distribution coefficient and iron(III) complex was measured at an aqueous phase buffered at pH 7.4 and octanol. To be noted: octanol/water. In short, it runs like this:
(§1)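 Spectrophotometric partition: ligands at about 0.1 mM in 20 mM Tris-HCl pH 7.4 shaken overnight with octan-1-ol at 25 °C. Octanol volume chosen to lower aqueous absorbance by 30–70%; three preparations used. Aqueous spectra read at 250–350 nm for free ligands and 350–600 for iron(III) complexes, the complexes formed with over 10-fold ligand excess over iron(III).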

Data set [2] in a line: Distribution coefficient was measured at an aqueous phase buffered at pH 7.4 and octanol. The conditions noted are these: octanol/water. In short, it runs like this:
as §1

Data set [3] is described as follows: pKa values was measured by spectrophotometric method.
Data set [4] is described as follows: pKa values were measured by spectrophotometric method.

As for `CC(C)NC(=O)Cn1cccc(O)c1=O`, the results for the Distribution coefficient in data set [1] and in data set [2] were 0.11 and 0.46, respectively.

In the case of `CCCNC(=O)Cn1cccc(O)c1=O`, the Distribution coefficient in data set [1] was determined as 0.35; in data set [2], 0.57. For the same compound, in data set [3], the pKa (in general, the pH at which an ionisable group is half protonated) came out at 8.75.

`CCn1cccc(O)c1=O`: the results for the Distribution coefficient in data set [1] and in data set [2] were 1.67 and 1.57, respectively. In data set [4], this compound displayed a pKa of 8.99.

On to `CNC(=O)Cn1cccc(O)c1=O`, for which the Distribution coefficient in data set [1] stood at 0.001; in data set [2], 0.07.

For the compound `CCNC(=O)Cn1cccc(O)c1=O`, the Distribution coefficient in data set [1] came to 0.035; in data set [2], 0.18.

Turning to `CCCCNC(=O)Cn1cccc(O)c1=O`, the Distribution coefficient in data set [1] was determined as 3.74; in data set [2], 2.12.

As for `O=C(Cn1cccc(O)c1=O)NCCN(CCNC(=O)Cn1cccc(O)c1=O)CCNC(=O)Cn1cccc(O)c1=O`, the Distribution coefficient came out at 0.008 in data set [1] and 0.025 in data set [2]. The pKa in data set [3] amounted to 8.7.

Take `CCCCn1cccc(O)c1=O`: the Distribution coefficient in data set [1] was greater than 1000; in data set [2] it was 16.

With `CC(C)n1cccc(O)c1=O`, the results for the Distribution coefficient in data set [1] and in data set [2] were 234 and 6.17, respectively.

Take `CCCn1cccc(O)c1=O`: the Distribution coefficient is 24.6 in data set [1] and 4.92 in data set [2].

On to `Cn1cccc(O)c1=O`, for which the Distribution coefficient in data set [1] was 0.12; in data set [2], 0.6.

Consider `CC(=O)N(O)CCCCCNC(=O)CCC(=O)N(O)CCCCCNC(=O)CCC(=O)N(O)CCCCCN` [DEFEROXAMINE], for which the Distribution coefficient amounted to 0.03 in data set [1] and 0.07 in data set [2].

Values taken from ChEMBL document CHEMBL1124801, “Novel 3-hydroxy-2(1H)-pyridinones. Synthesis, iron(III)-chelating properties, and biological activity” (J Med Chem, 1990).
